From ChEMBL document CHEMBL1147139, “Synthesis and pharmacological evaluation of a selected library of new potential anti-inflammatory agents bearing the gamma-hydroxybutenolide scaffold: a new class of inhibitors of prostanoid production through the selective modulation of microsomal prostaglandin E synthase-1 expression” (J Med Chem, 2007) come the findings set out here.

Activity calls are given as the source filed them. The calls are words filed in the database; no cut-off is given here. Residues, ends and D or L forms follow the SMILES beside them. *: point of attachment. Cbz = O=C(OCc1ccccc1)*

For experiment [1], the target named is T1, Phospholipase A2 (Apis mellifera) (UniProt P00630).
T1 sequence (whole entry): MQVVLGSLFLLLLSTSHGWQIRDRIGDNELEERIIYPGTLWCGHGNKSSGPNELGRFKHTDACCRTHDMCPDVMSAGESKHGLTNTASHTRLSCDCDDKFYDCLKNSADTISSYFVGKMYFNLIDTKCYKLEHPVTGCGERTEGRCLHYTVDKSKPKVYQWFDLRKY
As to the kind of experiment: Inhibition of bee venom sPLA2 at 10 uM. The method, boiled down:
(§1)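 Radiometric sPLA2 assay on [3H]oleate-labeled, autoclaved E. coli CECT 101 membranes. Enzyme in 100 mM Tris-HCl/1 mM CaCl2, pH 7.5, preincubated 5 min at 37 °C with compound (10 µM) or vehicle. Then 15 min with labeled membranes, stopped with ice-cold BSA (0.07% w/v final). Supernatant radioactivity counted after centrifugation; % inhibition, mean ± SEM, n = 6.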

In experiment [2] the target is Phospholipase A2, major isoenzyme (Sus scrofa) (UniProt P00592). Nature of the experiment: Inhibition of pig sPLA2 at 10 uM. The method, boiled down: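 sPLA2 (human recombinant synovial group IIA; porcine pancreatic group IB) in 100 mM Tris-HCl/1 mM CaCl2, pH 7.5, preincubated 5 min at 37 °C with compound (10 µM) or vehicle. 15 min incubation with [3H]oleate-labelled autoclaved E. coli membranes as substrate. Stopped with ice-cold BSA (0.07% final), centrifuged, supernatant radioactivity counted. Mean ± SEM, n = 6.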

The target in experiment [3] is Acidic phospholipase A2 2 (Naja naja) (UniProt P15445). As to the kind of experiment: Inhibition of Naja naja venom sPLA2 at 10 uM. The method, boiled down: as §1
For experiment [4], the system named is RAW264.7. Nature of the experiment: Inhibition of NF-kappaB DNA binding in LPS-stimulated mouse RAW264.7 cells. Type of experiment: cell-based. The method, boiled down: (§2)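 EMSA: RAW 264.7 cells (1.5 × 10^6/well) preincubated 30 min with compound, then LPS (1 µg/mL) for 1 h. Nuclear extracts (6 µg) incubated on ice for 15 min with 32P-end-labelled consensus NF-κB oligonucleotide and poly(dI-dC), pH 8.0. Complexes resolved on native 6% PAGE and detected by autoradiography. Two independent experiments.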

In experiment [5] the test system is RAW264.7. As to the kind of experiment: Inhibition of PGE2 production in LPS-stimulated mouse RAW264.7 cells at 10 uM after 2 hrs. Type of experiment: functional. The method, boiled down:
(§3)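 Post-induction phase: RAW264.7 cells that had already expressed COX-2 and mPGES-1 after LPS stimulation were given compound for 2 h in fresh medium supplemented with arachidonic acid. PGE2 in supernatants was quantified by radioimmunoassay. Mean ± SEM, n = 6.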

The test system of experiment [6] is RAW264.7. Nature of the experiment: Inhibition of NF-kappaB DNA binding in LPS-stimulated mouse RAW264.7 cells at 1 uM. Type of experiment: cell-based. The method, boiled down: as §2
The subject of experiment [7] is RAW264.7. As to the kind of experiment: Inhibition of PGE2 production in LPS-stimulated mouse RAW264.7 cells at 1 uM after 18 hrs. It counts as functional. The method, boiled down:
(§4)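 RAW 264.7 macrophages (1.5 × 10^6 cells/mL) co-incubated with E. coli 0111:B4 LPS (1 µg/mL) and compound or vehicle at 37 °C (induction phase). PGE2 in supernatants measured by radioimmunoassay; MTT reduction checked cytotoxicity. Mean ± SEM, n = 6; IC50 from at least four concentrations.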

The test system of experiment [8] is RAW264.7. Nature of the experiment: Inhibition of PGE2 production in LPS-stimulated mouse RAW264.7 cells at 1 uM after 2 hrs. Type of experiment: functional. The method, boiled down:
as §3

In experiment [9] the test system is RAW264.7. As to the kind of experiment: Inhibition of PGE2 production in LPS-stimulated mouse RAW264.7 cells at 10 uM after 18 hrs. Type of experiment: functional. The method, boiled down:
as §4

Experiment [10] is filed under the species Mus musculus. As to the kind of experiment: Decrease of mPGES1 expression in zymosan-stimulated Swiss mouse air pouch model after 24 hrs. It counts as functional, organism-based. The method, boiled down: (§5)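 Female Swiss mice (25-30 g) air pouch; six days after initial air injection, 1 mL of 1% (w/v) zymosan in saline injected into pouch, compound given intrapouch at the same time. Exudate collected after 24 h; cell pellets analysed by Western blot for COX-2, mPGES-1 and β-actin. Densitometry expressed as percentage of zymosan control band intensity.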

Experiment [11] has as its system RAW264.7. Nature of the experiment: Inhibition of COX2 expression in LPS-stimulated mouse RAW264.7 cells after 2 hrs by Western blot analysis. Type of experiment: functional, cell-based. In general terms: A western blot detects proteins with antibodies after separation by electrophoresis.
Experiment [12] relates to RAW264.7. As to the kind of experiment: Inhibition of mPGES1 expression in LPS-stimulated mouse RAW264.7 cells after 2 hrs by Western blot analysis. Type of experiment: functional, cell-based.
For experiment [13], the system named is THP-1. As to the kind of experiment: Inhibition of COX2 expression in LPS-stimulated human THP1 cells at 1 uM by Western blot analysis. Type of experiment: functional, cell-based. The method, boiled down:
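THP-1 human monocytic cells (1 × 10^6 cells/mL, RPMI with 10% FBS) incubated 18 h with LPS (1 µg/mL) plus compound. Lysates taken, total fraction (30 µg protein) run on SDS-15% PAGE, then blotted with polyclonal anti-COX-2 (1/200), peroxidase secondary and chemiluminescence detection.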

Experiment [14] concerns RAW264.7. Nature of the experiment: Inhibition of PGE2 production in LPS-stimulated mouse RAW264.7 cells after 18 hrs. Type of experiment: functional, cell-based. The note with it: RAW264.7, 18 h. The method, boiled down:
as §4

In experiment [15] the test system is RAW264.7. Nature of the experiment: Inhibition of NF-kappaB DNA binding in LPS-stimulated mouse RAW264.7 cells at 10 uM. It counts as cell-based. The method, boiled down:
as §2

Experiment [16] is filed under the species Mus musculus. Nature of the experiment: Inhibition of COX2 expression in zymosan-stimulated Swiss mouse air pouch model after 24 hrs. It counts as functional, organism-based. The method, boiled down: as §5

Acidic phospholipase A2 2 (Naja naja), sequence (P15445 whole entry): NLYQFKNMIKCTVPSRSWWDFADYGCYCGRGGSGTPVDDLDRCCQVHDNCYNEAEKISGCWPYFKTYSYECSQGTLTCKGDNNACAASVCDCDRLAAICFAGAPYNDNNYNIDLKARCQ
Phospholipase A2, major isoenzyme (Sus scrofa), sequence (P00592 23-146 limits assumed): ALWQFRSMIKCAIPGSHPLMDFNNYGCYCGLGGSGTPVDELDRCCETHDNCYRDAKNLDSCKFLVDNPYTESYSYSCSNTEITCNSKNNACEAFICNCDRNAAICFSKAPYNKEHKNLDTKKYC

`CCCCc1ccc(C2=C(Br)C(=O)OC2O)cc1` (stereo not drawn): the inhibition in experiment [1] came out at 32.9%; in experiment [2] it was 35.1%; in experiment [3], 26%.
As to `CCc1c(CC(N)=O)c2cc(OCCCP(=O)(O)O)ccc2n1Cc1ccccc1`, the inhibition is 0% in experiment [1], 6.8% in experiment [2] and 2.7% in [3]. Further, the outcome in [4] was inactive.
`O=C1OC(O)C(c2ccc3ccccc3c2)=C1c1ccc2ccccc2c1` (stereo not drawn): the inhibition in [1] stood at 25.2%; in experiment [2] it was 22.5%; in experiment [3], 9.1%.
The compound `CS(=O)(=O)Nc1ccc([N+](=O)[O-])cc1OC1CCCCC1` [NS-398] had an Activity in experiment [5] of 0.07 ng/mL.
On to `CC(=O)O[C@@H]1O[C@@H](C2=CC(=O)OC2O)C[C@@H]2[C@@H]1CC[C@H]1[C@@]2(C)CC[C@H]2C(C)(C)CCC[C@]12C` (stereo partly drawn) [PETROSASPONGIOLIDE M], for which the inhibition in experiment [1] came to 60.8%; in experiment [2], 11.4%; in experiment [3], 5.4%. Further, the result in experiment [6] was Active. The results for the Activity in experiment [7] and in experiment [8] were 7.3 ng/mL and 0.22 ng/mL, respectively.
As to `O=C1OC(O)C(c2cccc3c2Sc2ccccc2S3)=C1Br` (stereo not drawn), the inhibition was 0% in experiment [1], 0% in [2] and 1.5% in [3].
Regarding `O=C1OC(O)C(c2csc3ccccc23)=C1Br` (stereo not drawn), the inhibition is 9.8% in experiment [1], 33.5% in experiment [2] and 15.4% in [3].
Consider `O=C1OC(O)C(c2cc3ccccc3s2)=C1Br` (stereo not drawn), for which the inhibition in [1] amounted to 0%; in [2] it was 18.7%; in [3], 3.4%. Further, the Activity in experiment [7] is 10.7 ng/mL; in experiment [9], 6.7 ng/mL; in [4] it was “Dose-dependent effect”; in experiment [8], 0.23 ng/mL; in [5], 0.22 ng/mL; in experiment [12] it was “Dose-dependent effect”. The outcome in experiment [10] was Active. For the same compound, the outcome in [11] and in [13] was inactive. The compound further had a half-inhibitory concentration (IC50) in experiment [14] of 1800 nM.
As for `O=C1OC(O)C(c2ccc(Oc3ccccc3)cc2)=C1Br` (stereo not drawn), the inhibition was determined as 2.1% in [1], 7.8% in experiment [2] and 1% in experiment [3].
Taken in the same sequence, the figures for `O=C1OC(O)C(c2ccc(-c3ccccc3)cc2)=C1Br` (stereo not drawn) were 14.4%, 26% and 7.5%.
For the compound `CC(C)C[C@@H](C=O)NC(=O)[C@H](CC(C)C)NC(=O)[C@H](CC(C)C)NC(=O)OCc1ccccc1` (Cbz-Leu-Leu-Leu-aldehyde), the result in [15] was Active.
Turning to `O=C1OC(O)C(c2ccc3ccccc3c2)=C1Br` (stereo not drawn), the inhibition in experiment [1] stood at 14.7%; in [2], 27.7%; in experiment [3], 9.2%.
Taken in the same sequence, the figures for `O=C1OC(O)C(c2cccc3ccccc23)=C1Br` (stereo not drawn) were 0%, 13.7% and 8.6%.
Consider `O=C1OC(O)C(c2cccc3c2oc2ccccc23)=C1Br` (stereo not drawn), for which the results for the inhibition in experiment [1], in experiment [2] and in experiment [3] were 20.4%, 38.6% and 0%, respectively.
For the compound `C[C@@H]1C[C@H]2[C@@H]3CCC4=CC(=O)C=C[C@]4(C)[C@@]3(F)[C@@H](O)C[C@]2(C)[C@@]1(O)C(=O)CO` [DEXAMETHASONE], the Activity in [7] came out at 3.4 ng/mL; in experiment [8] it was 0.21 ng/mL. For the same compound, the outcome in [10], in experiment [11], in experiment [16] and in [12] was Active.

Broadly, the inhibition is the change of the read-out against control, counted positive when it falls. What is called IC50 is the concentration that gives 50% inhibition. A higher IC50 goes with a need for much substance.
